Measurements of several laboratories.
Compare with care: the assays were run in different laboratories.
TYK2: Non-receptor tyrosine-protein kinase TYK2 (TYK2, Homo sapiens, UniProt P29597)
TYK2 JH2: Non-receptor tyrosine-protein kinase TYK2, JH2 (TYK2, Homo sapiens, UniProt P29597)
TYK2 JH1: Non-receptor tyrosine-protein kinase TYK2, JH1 (TYK2, Homo sapiens, UniProt P29597)

Structure (SMILES)	target	read-out	action	technique	concentration	quantity	result
Cc1sc(C(=O)NC2COC2)cc1-n1cc(NC(=O)Nc2c(F)cccc2Cl)cn1	TYK2	enzyme activity	inhibitor		10 µM	remaining activity	114%
O=C1CCc2cc(Nc3cc(OC4CCOCC4)c([N+](=O)[O-])cc3Cl)ccc2N1	TYK2 JH2	cell-free assay		competition with immobilised ligand	1 µM	remaining binding	94%
Nc1ncnc2occ(-c3ccc(NC(=O)Nc4cc(C(F)(F)F)ccc4F)cc3)c12	TYK2 JH2	cell-free assay	inhibitor		20 µM	remaining signal	100%
c1cnn2ncc(-c3ccnc(N4CCC45COC5)n3)c2c1	TYK2 JH1	cell-free assay			1 µM	remaining signal	64%
O=C(CSc1nc2nccnc2c(=O)n1CCc1ccccc1)Nc1nccs1	TYK2	enzyme activity	inhibitor		10 µM	inhibition	5%
COc1cc(Cl)c(C(=O)N[C@@H](CN[C@H]2CC[C@@H](N)CC2)Cc2ccc(C#N)cc2)cc1-c1ccc(CN[C@H](C)c2ccc(C)cc2)o1	TYK2	enzyme activity	inhibitor		1 µM	remaining activity	105%
COCCOc1nc(-c2ccc(Cl)nc2)nc2c1CN(C(=O)c1ncn3ccccc13)CC2	TYK2 JH1	cell-free assay		competition with immobilised ligand	0.1 µM	remaining binding	100%
Cc1cnn2ncc(-c3ccnc(N(C)C)n3)c2c1	TYK2	binding			1 µM	remaining binding	32%
CCC(=N\O)/C(C)=C/c1ccc(F)cc1	TYK2 JH2	cell-free assay		competition with immobilised ligand	1 µM	remaining binding	73%
O=C1Nc2ccc(Cl)cc2C1=Cc1cc(Cl)c(O)c(Cl)c1	TYK2	cell-free assay			0.5 µM	remaining signal	26.9%
CN([C@@H]1CCc2c(CC(=O)O)c3ccccc3n2C1)S(=O)(=O)c1ccc(F)cc1	TYK2 JH1	cell-free assay		competition with immobilised ligand	1 µM	remaining binding	100%
Nc1nc(Nc2ccc(S(N)(=O)=O)cc2)nn1C(=O)c1c(F)cccc1F	TYK2	cell-free assay			0.5 µM	remaining signal	0.878%
CCC(=O)N[C@@H]1CC[C@H](C(=O)N(C)c2ccc(-c3nc4ccccc4o3)cc2)C1	TYK2 JH2	cell-free assay		competition with immobilised ligand	1 µM	remaining binding	100%
F[C@@H]1CCN(c2nccc(-c3cnn4ncccc34)n2)C1	TYK2 JH1	cell-free assay		competition with immobilised ligand	1 µM	remaining binding	100%
COc1cc2ncnc(Nc3ccc(Oc4ccccc4)cc3C)c2cc1OC	TYK2	enzyme activity	inhibitor		1 µM	inhibition	7%
Cc1cnc(NC2CCOCC2)nc1-n1cnc(C(=O)NC(CN)c2cc(F)cc(Cl)c2)c1 (stereo not shown)	TYK2	enzyme activity	inhibitor	radiometric	1 µM	remaining activity	96%
O=C(NCc1ncc(C(F)(F)F)cc1Cl)c1ccc2c(c1)C1(CCS(=O)(=O)CC1)[C@H](C1CC1)N2S(=O)(=O)c1ccc(F)cc1	TYK2 JH2	cell-free assay		competition with immobilised ligand	1 µM	remaining binding	79%
CC1CCCN1c1nccc(-c2cnn3ncccc23)n1 (stereo not shown)	TYK2	binding			1 µM	remaining binding	87%
COc1cc2nccc(Oc3ccc(NC(=O)c4c5n(n(-c6ccc(F)cc6)c4=O)CCCC5)cc3)c2cc1OC	TYK2	enzyme activity	inhibitor		0.1 µM	inhibition	-28%
